Experimental data taken from ChEMBL document CHEMBL1142728, “Design and optimization of tricyclic phtalimide analogues as novel inhibitors of HIV-1 integrase” (J Med Chem, 2005).

Experiments:
[1] = target: T1, Human immunodeficiency virus type 1 integrase (Human immunodeficiency virus 1, UniProt Q7ZJM1); experiment: Log of inhibitory concentration against human immunodeficiency virus type 1 integrase
Outline: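 Strand transfer ELISA using recombinant His-tagged HIV-1 integrase expressed in E. coli BL21(DE3). 20 nM biotinylated processed viral DNA substrate is preincubated with 300 nM integrase for 5 min at 37 °C. Serial compound dilutions and 50 nM target DNA are then added in 20 mM Hepes pH 7.5, 25 mM NaCl, 5 mM MnCl2, 2 mM DTT, 50 µg/mL BSA and incubated 2 h at 37 °C. Products are captured on streptavidin plates, detected with anti-FITC peroxidase antibody and read by chemiluminescence.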

[2] = tested on: Human immunodeficiency virus 1; experiment: Log of cytotoxic concentration against human immunodeficiency virus type 1 using cell-based replication assay in MT-4 cells; format: functional, MT4
Outline: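 Mock-infected MT4 cells (150 000 cells/mL) get the same compound concentration range and are incubated 3 days at 37 °C, 5% CO2, in parallel with the HIV-infected cultures. Toxicity is scored as reduced GFP reporter expression. CC50/pCC50 come from dose-response curves of percent inhibition.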

[3] = tested on: Human immunodeficiency virus 1; experiment: Log of effective concentration against human immunodeficiency virus type 1 using cell-based replication assay in MT-4 cells; format: functional, organism-based; details: Human immunodeficiency virus 1, MT4
Outline: (§1)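 MT4 cells (150 000 cells/mL) infected with HIV-1/LAI wild type at 200 CCID50, with serial compound concentrations in 384-well format. Replication is read as GFP expression driven by HIV-tat acting on an LTR-GFP reporter. Incubation 3 days at 37 °C, 5% CO2. EC50/pEC50 are taken from dose-response curves of percent inhibition.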

[4] = tested on: Human immunodeficiency virus 1; experiment: Effective concentration against human immunodeficiency virus type 1 using cell-based replication assay in MT-4 cells; format: functional, organism-based; details: Human immunodeficiency virus 1, MT4; outline: as §1
[5] = target: T1, Human immunodeficiency virus type 1 integrase; experiment: Inhibitory concentration against human immunodeficiency virus type 1 integrase

T1 sequence (Q7ZJM1 whole entry): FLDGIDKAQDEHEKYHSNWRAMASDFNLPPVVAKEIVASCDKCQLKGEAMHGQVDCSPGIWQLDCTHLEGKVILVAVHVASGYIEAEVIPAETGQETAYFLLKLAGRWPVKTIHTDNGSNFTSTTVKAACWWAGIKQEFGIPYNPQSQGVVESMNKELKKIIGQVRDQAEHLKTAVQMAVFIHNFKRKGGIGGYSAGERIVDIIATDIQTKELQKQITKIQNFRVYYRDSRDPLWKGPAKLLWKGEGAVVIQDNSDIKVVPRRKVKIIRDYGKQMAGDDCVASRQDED

COc1cccc(CN2C(=O)c3c(c(O)c4nccnc4c3O)C2=O)c1OC gave an IC50 [1] of 0.427 µM, a pCC50 [2] of 4.72 and an EC50 [3] of 4.9 µM.
Work on COc1cccc(OC)c1CN1C(=O)c2c(c(O)c3nccnc3c2O)C1=O yielded an IC50 [1] of 2 µM, a pCC50 [2] of 5.09 and an EC50 [3] of 5.37 µM.
COc1ccc(CN2C(=O)c3c(c(O)c4nccnc4c3O)C2=O)cc1 showed an IC50 [1] of 0.562 µM, a pCC50 [2] of 4.64 and an EC50 [3] of 3.63 µM.
O=C1c2c(c(O)c3nccnc3c2O)C(=O)N1Cc1cccc(Cl)c1 gave an IC50 [1] of 0.219 µM, a pCC50 [2] of 4.73 and an EC50 [3] of 0.977 µM.
With O=C1c2c(c(O)c3nccnc3c2O)C(=O)N1C1CCCC1 the IC50 [1] was 10.5 µM, the pCC50 [2] was 4.55 and the EC50 [3] was > 32.4 µM.
O=C1c2c(c(O)c3nccnc3c2O)C(=O)N1Cc1ccc(OC(F)(F)F)cc1 showed an IC50 [1] of 2.04 µM, a pCC50 [2] of 5.6 and an EC50 [3] of 1.35 µM.
For O=C1c2c(c(O)c3nccnc3c2O)C(=O)N1Cc1cccc(F)c1, the IC50 [1] was 0.562 µM, the pCC50 [2] was 4.77 and the EC50 [3] was 5.37 µM.
For O=C1c2c(c(O)c3nccnc3c2O)C(=O)N1CCc1ccc2c(c1)OCO2, the IC50 [1] was 1.41 µM and the EC50 [3] was 11 µM.
O=C1c2c(c(O)c3nccnc3c2O)C(=O)N1Cc1ccc(Cl)c(Cl)c1 showed an IC50 [1] of 0.112 µM, a pCC50 [2] of 5.05 and an EC50 [3] of 0.912 µM.
Work on C[C@H](c1ccccc1)N1C(=O)c2c(c(O)c3nccnc3c2O)C1=O yielded an IC50 [1] of 1.05 µM, a pCC50 [2] of 4.76 and an EC50 [3] of 10.2 µM.
Cc1ccc2c(O)c3c(c(O)c2n1)C(=O)N(Cc1cccc(Br)c1)C3=O was tested, and the IC50 [1] was 0.257 µM, the pCC50 [2] was 4.78 and the EC50 [3] was 7.59 µM.
Compound C[C@@H](c1ccccc1)N1C(=O)c2c(c(O)c3nccnc3c2O)C1=O has an IC50 [1] of 2.04 µM, a pCC50 [2] of 4.81 and an EC50 [3] of 15.1 µM.
With COc1ccc(CN2C(=O)c3c(c(O)c4nccnc4c3O)C2=O)c(OC)c1 the IC50 [1] was 0.427 µM, the pCC50 [2] was 4.77 and the EC50 [3] was 13.5 µM.
With O=C1c2c(c(O)c3nccnc3c2O)C(=O)N1C1CCNCC1 the IC50 [1] was > 100 µM, the pCC50 [2] was <4.49 and the EC50 [3] was > 32.4 µM.
Work on O=S1(=O)CCCCN1c1nc(/C(O)=N/Cc2ccc(F)cc2)c(O)c2ncccc12 yielded an EC95 [4] of 0.1 µM and an IC50 [5] of 0.01 µM.
O=C1c2c(c(O)c3nccnc3c2O)C(=O)N1Cc1ccncc1 was tested, and the IC50 [1] was 6.76 µM, the pCC50 [2] was <4.49 and the EC50 [3] was > 32.4 µM.
In the case of O=C1c2c(c(O)c3nccnc3c2O)C(=O)N1Cc1ccccc1Br, the IC50 [1] is reported as 0.631 µM, the pCC50 [2] is reported as 4.75 and the EC50 [3] is reported as 15.1 µM.
O=C1c2c(c(O)c3nccnc3c2O)C(=O)N1Cc1ccc2c(c1)OCO2 was tested, and the IC50 [1] was 0.562 µM, the pCC50 [2] was <4.49 and the EC50 [3] was 3.16 µM.
For O=C1c2c(c(O)c3nccnc3c2O)C(=O)N1Cc1ccc(Br)cc1F, the IC50 [1] was 0.437 µM, the pCC50 [2] was 5.11 and the EC50 [3] was 2.4 µM.
With O=C1c2c(c(O)c3ccccc3c2O)C(=O)N1Cc1ccc(F)cc1 the IC50 [1] was > 100 µM, the pCC50 [2] was 4.59 and the EC50 [3] was 20 µM.
With O=C(c1ccccc1)N1CCC(N2C(=O)c3c(c(O)c4nccnc4c3O)C2=O)CC1 the IC50 [1] was 2.4 µM, the pCC50 [2] was <4.49 and the EC50 [3] was > 32.4 µM.
Work on O=C1c2c(c(O)c3nccnc3c2O)C(=O)N1Cc1cc(Cl)cc(Cl)c1 yielded an IC50 [1] of 0.186 µM, a pCC50 [2] of 4.72 and an EC50 [3] of 0.724 µM.
For O=C1c2c(c(O)c3nccnc3c2O)C(=O)N1Cc1cccc(Br)c1, the IC50 [1] was 0.209 µM, the pCC50 [2] was 4.49 and the EC50 [3] was 7.41 µM.
With O=C1c2c(c(O)c3nccnc3c2O)C(=O)N1Cc1ccc(-c2ccccc2F)cc1 the IC50 [1] was 1 µM, the pCC50 [2] was 4.83 and the EC50 [3] was 14.8 µM.
With CC(C)Oc1ccc(Cc2ccccc2)cc1/C(O)=C/C(=O)C(=O)O the IC50 [5] was 0.05 µM.
O=C1c2c(c(O)c3ncccc3c2O)C(=O)N1Cc1cccc(Br)c1 showed an IC50 [1] of 0.38 µM, a pCC50 [2] of 5.21 and an EC50 [3] of 3.09 µM.
With O=C1c2c(c(O)c3nnccc3c2O)C(=O)N1Cc1cccc(Br)c1 the IC50 [1] was 3.63 µM, the pCC50 [2] was <4.49 and the EC50 [3] was 21.4 µM.
For O=C1c2c(c(O)c3nccnc3c2O)C(=O)N1Cc1cc(F)cc(F)c1, the IC50 [1] was 0.372 µM, the pCC50 [2] was <4.49 and the EC50 [3] was 16.6 µM.
In the case of O=C1c2c(c(O)c3nccnc3c2O)C(=O)N1CC1CCCCC1, the IC50 [1] is reported as 2.19 µM, the pCC50 [2] is reported as 5.19 and the EC50 [3] is reported as 3.47 µM.
Compound O=C1c2c(c(O)c3nccnc3c2O)C(=O)N1CCc1ccccc1 has an IC50 [1] of 2.04 µM, a pCC50 [2] of 5.23 and an EC50 [3] of 4.9 µM.
O=C1c2c(c(O)c3nccnc3c2O)C(=O)N1Cc1ccc(Cl)cc1 gave an IC50 [1] of 0.417 µM, a pCC50 [2] of 5.58 and an EC50 [3] of 0.269 µM.
With O=C1c2c(c(O)c3nccnc3c2O)C(=O)N1Cc1ccc(-c2ccccc2)cc1 the IC50 [1] was 1.45 µM, the pCC50 [2] was 5.47 and the EC50 [3] was 2.57 µM.
Work on O=C1c2c(c(O)c3nccnc3c2O)C(=O)N1Cc1ccc(F)cc1 yielded an IC50 [1] of 0.417 µM, a pCC50 [2] of 4.69 and an EC50 [3] of 1.55 µM.
Compound O=C1c2c(c(O)c3nccnc3c2O)C(=O)N1Cc1cccc(-c2ccccc2F)c1 has an IC50 [1] of 0.501 µM, a pCC50 [2] of 4.82 and an EC50 [3] of 13.2 µM.
Work on O=C1c2c(c(O)c3nccnc3c2O)C(=O)N1Cc1ccc(F)c(Cl)c1 yielded an IC50 [1] of 0.178 µM, a pCC50 [2] of 4.7 and an EC50 [3] of 3.09 µM.
For O=C1c2c(c(O)c3nccnc3c2O)C(=O)N1Cc1cccc(C(F)(F)F)c1, the IC50 [1] was 0.427 µM, the pCC50 [2] was 4.77 and the EC50 [3] was 9.77 µM.
In the case of CN1C(=O)c2c(c(O)c3nccnc3c2O)C1=O, the IC50 [1] is reported as 49 µM, the pCC50 [2] is reported as <4.49 and the EC50 [3] is reported as > 32.4 µM.
With O=C1c2c(c(O)c3nccnc3c2O)C(=O)N1Cc1cc(Br)ccc1F the IC50 [1] was 0.355 µM, the pCC50 [2] was 5.38 and the EC50 [3] was 0.447 µM.
Compound Cc1ccc(CN2C(=O)c3c(c(O)c4nccnc4c3O)C2=O)cc1 has an IC50 [1] of 1.58 µM, a pCC50 [2] of 4.86 and an EC50 [3] of 1.78 µM.
COc1ccccc1CN1C(=O)c2c(c(O)c3nccnc3c2O)C1=O showed an IC50 [1] of 0.813 µM, a pCC50 [2] of 4.81 and an EC50 [3] of 3.8 µM.
Work on COc1ccc(OC)c(CN2C(=O)c3c(c(O)c4nccnc4c3O)C2=O)c1 yielded an IC50 [1] of 0.776 µM, a pCC50 [2] of 4.73 and an EC50 [3] of 4.79 µM.
For O=C1c2c(c(O)c3nccnc3c2O)C(=O)N1c1ccc2c(c1)OCO2, the IC50 [1] was 10 µM, the pCC50 [2] was <4.49 and the EC50 [3] was > 32.4 µM.
